T cruzi inh: blocks replication of Trypanosoma cruzi. AID 1885. inhibition, % (test concentration not listed). T. cruzi beta-gal in NIH3T3, luminescence, 90 h. 300,000 tested, 1.4% active;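 active = mean inhibition across valid replicates above about 55%, limit read from the data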;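 also: signal also drops with host cell toxicity which is not excluded here; 0% = plate median of DMSO wells and 100% = zero luminescence signal; higher percent means less beta-gal luminescence so fewer parasites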
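assay system = mouse NIH/3T3 fibroblasts infected with β-gal-expressing T. cruzi Tulahuen C4 | input = 5,000 NIH/3T3 host cells per well | buffer or medium = DMEM plus 2% FBS | timing = 3 h host attachment, then at least 90 h co-culture | measured by = GalScreen luminescence, 60 min | evaluation = luminescence reflecting intracellular parasite burden, expressed as percent inhibition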
SKKanGAS inh: SKKanGAS growth inhibition | S. pyogenes SKKanGAS, kanamycin growth, BacTiter-Glo, 6 h | inhibition, % at 7.5 µM | 300,000 tested, 1.3% active | AID 1662;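 active = mean replicate score, as percent of positive control median, at least 50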;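 also: strain carries kanamycin resistance gene driven by streptokinase promoter and grows in 40 µg/ml kanamycin; loss of luminescence reflects streptokinase promoter inhibition or plain growth inhibition; 0% = median of DMSO wells and 100% = positive control at its reference dose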
CSC inhib: cancer stem cell inhibition; cancer stem cell-like cells viability, luminescence; inhibition, % at 7.5 µM; 300,000 tested, 1.1% active; AID 2717; in the data active = inhibition above about 75%; tested in HMLE shEcad cells
L major viab: inhibitors of Leishmania major promastigote growth; Leishmania major promastigotes, resazurin fluorescence viability; inhibition, % at 10 µM; 200,000 tested, 9% active; in the data active = inhibition above about 50%;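 also: promastigotes grown with compound for 44 hours at 28 °C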
Beta apoptosis: blocks beta cell apoptosis. INS-1E cytokine-induced death, ATP luminescence, 48 h; percent of positive-control rescue, neutral wells zero. 300,000 tested, 0.8% active. protection from apoptosis, % (concentration not given with the values);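 active = Every replicate reaches about 75%, or at least half do and their mean reaches it too, limit read from the data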;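 also: 0% = cytokine-treated negative control wells and 100% = positive control rescue; higher means more ATP so stronger rescue from cytokine killing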
Mdm2-MdmX inh: inhibitors of human Mdm2/MdmX interaction. 330,000 tested, 3% active. O15151+Q00987. SaOS-2 split-luciferase Mdm2/MdmX complementation, luminescence. inhibition, % at 8 µM;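 active = inhibition of at least 50% at 8 µM in the primary screen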
Target sequence (O15151 whole entry, looked up): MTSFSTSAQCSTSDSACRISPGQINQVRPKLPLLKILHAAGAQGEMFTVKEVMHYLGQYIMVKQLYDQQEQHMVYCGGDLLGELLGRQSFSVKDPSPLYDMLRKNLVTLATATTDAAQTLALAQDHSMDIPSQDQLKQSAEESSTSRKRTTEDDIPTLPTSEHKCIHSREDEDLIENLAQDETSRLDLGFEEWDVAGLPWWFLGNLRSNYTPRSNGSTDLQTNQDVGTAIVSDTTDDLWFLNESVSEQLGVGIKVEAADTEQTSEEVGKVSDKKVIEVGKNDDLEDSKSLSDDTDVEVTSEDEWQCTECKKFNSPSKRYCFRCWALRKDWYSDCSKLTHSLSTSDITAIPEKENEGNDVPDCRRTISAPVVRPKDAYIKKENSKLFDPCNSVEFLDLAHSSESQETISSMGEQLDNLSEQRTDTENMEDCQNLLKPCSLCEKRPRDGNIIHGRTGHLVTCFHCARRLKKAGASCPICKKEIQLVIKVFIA
Target sequence (Q00987 whole entry, looked up): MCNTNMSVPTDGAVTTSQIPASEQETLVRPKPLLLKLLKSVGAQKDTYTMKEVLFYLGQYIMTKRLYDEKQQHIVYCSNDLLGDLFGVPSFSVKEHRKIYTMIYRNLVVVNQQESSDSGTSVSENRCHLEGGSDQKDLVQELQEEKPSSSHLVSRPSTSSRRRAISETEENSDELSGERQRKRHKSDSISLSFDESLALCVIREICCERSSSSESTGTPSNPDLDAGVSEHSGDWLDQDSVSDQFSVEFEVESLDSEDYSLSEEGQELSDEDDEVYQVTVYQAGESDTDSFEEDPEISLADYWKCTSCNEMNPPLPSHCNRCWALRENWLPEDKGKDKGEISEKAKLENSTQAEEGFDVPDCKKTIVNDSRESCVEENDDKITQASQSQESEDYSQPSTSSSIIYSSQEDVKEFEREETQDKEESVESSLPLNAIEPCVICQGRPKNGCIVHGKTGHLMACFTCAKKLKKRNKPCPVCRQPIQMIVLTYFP
The depositor's hits bear a star; ? = inconclusive; . = no result given. An excerpt weighted towards active compounds, which were near 9.4% of everything screened.

SMILES	T cruzi inh	SKKanGAS inh	CSC inhib	L major viab	Beta apoptosis	Mdm2-MdmX inh
Cn1c(SCC(=O)NC2(C#N)CCCCC2)nnc1-c1cccnc1	-18	54*	-3	.	.	3
CN(C)S(=O)(=O)c1ccc(Cl)c(C(=O)Nc2ccccc2[N+](=O)[O-])c1	-20	3	11	61*	0	11
COc1cc(C(C[N+](=O)[O-])c2c(C)cc3ccccn23)ccc1O (stereo not given)	25	5	23	.	14	-21
O=S(=O)(Cc1ccccc1)N(O)c1ccccc1	-5	0	0	.	-1	4
CN(C)CCN=Cc1c(O)n(Cc2ccccc2)c(=O)c2ccccc12	29	6	-3	18	6	9
CN(C)C(CNC(=O)c1ccc(C2SCCS2)cc1)c1ccccc1 (stereo not given)	-6	7	20	.	2	-5
CCCc1c(-c2ccc(O)cc2)nn(-c2ccc(O)cc2)c1-c1ccc(O)cc1	-4	16	84*	.	-1	46
O=C(COC(=O)c1ccc(Cl)nc1)Nc1cccnc1Cl	3	1	-5	.	-1	12
CCCCn1c(=S)[nH]c2ccc(N3CCOCC3)cc2c1=O	-7	7	.	-5	.	27
COc1cc(NC(=O)C2CCCCC2)c(OC)cc1NC(=O)c1ccco1	4	8	-16	11	7	12
O=C(NCc1cccnc1)c1ccc([N+](=O)[O-])o1	74*	26	15	94*	-17	30
CCOc1ccc(-n2c(C)nc3cc(C(=O)NCC4CCCO4)ccc32)cc1 (stereo not given)	-1	4	-2	.	-4	7
O=[N+]([O-])c1ccccc1-c1cc(-c2ccccc2O)n[nH]1	-2	5	.	58*	.	-123
O=C1CC(c2ccc(F)cc2)CC2=C1C(c1ccc([N+](=O)[O-])o1)Nc1ccccc1N2 (stereo not given)	39	-8	11	.	1	20
CCOC(=O)C1=C(C)NC(=S)NC1c1cc(C)sc1C (stereo not given)	-4	0	.	8	-7	26
CSC[C@H](NC(=O)Cc1c(C)c2cc3c(C)c(C)oc3cc2oc1=O)C(=O)N[C@@H](Cc1ccccc1)C(=O)O	-10	14	3	.	-2	7
CC1=CC=CC2=NC(=O)CC(C)(C(=O)O)N12 (stereo not given)	-18	1	-5	-1	-12	-23
O=C(NNC(=O)c1ccccc1C(=O)O)c1ccc(O)cc1	-6	-12	-5	4	-6	19
Cc1ccc(/C=N\NC(=O)c2cc([N+](=O)[O-])cc([N+](=O)[O-])c2)o1	45	-14	-9	58*	-9	8
CN(CC(=O)Nc1ccc(S(=O)(=O)N2CCCC2)cc1)Cc1c(F)cccc1Cl	16	-1	23	100*	11	20
COC(=O)c1c(NC(=O)CN2CCCc3ccccc32)sc(C)c1C	39	29	19	89*	-3	4
O=C(/C=C/c1ccccc1Cl)Nn1cnc2ccccc2c1=O	4	3	4	79*	0	9
c1ccc(Oc2cccc(OCCCCN3CCCC3)c2)cc1	53	7	59	99*	5	7
COc1ccc(-n2nc(C)c3c(=O)c4c([nH]c32)CCCC4)cc1	62*	5	1	.	1	21
COc1cnc(-c2ccccn2)nc1Sc1ccc(Cl)cc1	19	?	-2	100*	12	21
SMILES	T cruzi inh	SKKanGAS inh	CSC inhib	L major viab	Beta apoptosis	Mdm2-MdmX inh
C=CCOC(=O)C1=C(C)NC(SCC(=O)N(CC)CC)=C(C#N)C1c1ccco1 (stereo not given)	14	2	-18	81*	13	20
CC(C)Nc1cc(C(F)(F)F)nc(-c2ccccn2)n1	-9	1	-13	3	-7	1
COC(=O)C1=CN(c2ccc(F)cc2)C=C(C(=O)OC)C1c1cccc([N+](=O)[O-])c1	20	5	30	.	16	-15
C#CCOCCOCCOCCNc1nc(N2CCN(C(=O)CCCCCCCCCCNC(=O)[C@H]([C@@H](C)CC)n3cc(CCCCN=C(N)N)nn3)CC2)nc(N2CCN(C(=O)CCCCCCCCCCNC(=O)[C@H](CCCN=C(N)N)n3cc(C[C@@H](C)CC)nn3)CC2)n1	.	.	88*	.	98*	-23
O=C(CN(Cc1ccc(Cl)c(Cl)c1)S(=O)(=O)c1ccccc1)N/N=C\c1ccc2c(c1)OCO2	.	39	41	88*	11	31
O=C(N[C@@H](Cc1ccccc1)C(=O)N1CCN(S(=O)(=O)c2ccc(F)cc2)CC1)c1ccco1	.	.	.	.	.	-1
O=C(COC(=O)c1cccc(S(=O)(=O)N2CCc3ccccc32)c1)Nc1ncc(Cl)cc1Cl	1	7	-15	60*	1	3
O=C(Nc1ccc(-c2cccc(F)c2)cc1)C1CCCN(Cc2ccccn2)C1 (stereo not given)	9	52*	5	.	-7	17
c1ccc(CCn2c(C3CC3)nc3ccccc32)cc1	.	3	0	63*	0	23
CN1CCN(c2ccc(NC(=O)c3cccc(OCc4ccccc4)c3)cc2)CC1	14	-3	51	100*	1	43
CC(=O)NC(Cc1c[nH]c2ccccc12)C(=O)Nc1ccc2c(c1)OCO2 (stereo not given)	1	1	1	-3	-7	-3
CC(C)OP(=O)(OC(C)C)C(NC(=O)c1ccccc1Br)C(N)=O (stereo not given)	0	5	-3	.	-1	11
N=c1c2c(ncn1CCCO)Oc1cc(O)ccc1C2c1ccccc1 (stereo not given)	-25	9	-18	.	1	7
CS(=O)(=O)N(CC(=O)Nc1ccccc1C(=O)NCCc1ccccc1)c1ccc2c(c1)OCCO2	20	7	1	99*	0	4
CC(=O)Nc1cccc(-c2nc3ccccc3o2)c1	-6	-5	-12	.	-9	11
O=C(NCc1ccccn1)c1ccc(Cl)c(S(=O)(=O)N2CCOCC2)c1	-1	-3	-7	.	1	16
O=C1/C(=C\c2cccnc2)Sc2ccccc21	-2	6	13	100*	2	24
CC(=O)NC(CC(=O)NC12CC3CC(CC(C3)C1)C2)c1ccccc1 (stereo not given)	-6	5	21	63*	8	16
C=CCC[C@@H](Cc1ccc(F)cc1)C(=O)OC[C@H](Cc1c[nH]c2ccccc12)NC(=O)[C@@H](CC=C)CC(=O)N[C@H](CO)Cc1ccccc1	.	.	5	.	-2	44
CN1CCCN(Cc2nc(-c3ccc(Cl)cc3)no2)CC1	0	1	51	93*	-6	-26

Screens (PubChem)
